Results on twelve substances are retold here after article PMC3294036 (Nature structural & molecular biology, 2012).

Assay [1] has as its target calcineurin (CN) (UniProt Q08209). Briefly: Calcineurin-AKAP79 competitive binding assay. On the set-up: species or system human. Particulars: for Ki: read-out: estimated Ki, competition with fluorescent PVIVIT peptide for binding to CN, GST-AKAP79(333–348) fusion proteins (14mer), representative of three experiments.
The target in a further assay is CN. Particulars: cited from earlier work; for Kd: read-out: Kd for CN, natural recognition sites.
The test system of assay [2] is CN-YFP / AKAP79-YFP mobility in rat hippocampal neuron dendritic spines. Briefly: FRAP microscopy in single dendritic spines. Type of assay: cell-based. The conditions noted are these: wildtype AKAP79-YFP in dendritic spines, single exponential fit.
In assay [3] the test system is NFAT3 (NFATc4) nuclear translocation in hippocampal neurons. As to the kind of experiment: NFAT translocation assay after KCl depolarization. It is filed as cell-based, rat. Particulars: full-length AKAP79 expressed after AKAP150 RNAi; 3-min 90 mM KCl.
Assay [4] concerns the target calcineurin (CN) (UniProt Q08209). It is filed as binding, human. Particulars: 36 °C. Summed up: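 ATTO 425-labeled AKAP79(333–408) donor (100 nM) was complexed with tetramethylrhodamine-labeled CN acceptor. The preformed complex was mixed in a stopped-flow instrument with 100 µM (final) unlabeled PVIVIT to block rebinding, at room temperature or 36 °C. Dissociation was followed as the fall in FRET signal, fitted as a single exponential; half-time was taken from the rate (n = 4).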

calcineurin (CN), sequence (Q08209 1-381): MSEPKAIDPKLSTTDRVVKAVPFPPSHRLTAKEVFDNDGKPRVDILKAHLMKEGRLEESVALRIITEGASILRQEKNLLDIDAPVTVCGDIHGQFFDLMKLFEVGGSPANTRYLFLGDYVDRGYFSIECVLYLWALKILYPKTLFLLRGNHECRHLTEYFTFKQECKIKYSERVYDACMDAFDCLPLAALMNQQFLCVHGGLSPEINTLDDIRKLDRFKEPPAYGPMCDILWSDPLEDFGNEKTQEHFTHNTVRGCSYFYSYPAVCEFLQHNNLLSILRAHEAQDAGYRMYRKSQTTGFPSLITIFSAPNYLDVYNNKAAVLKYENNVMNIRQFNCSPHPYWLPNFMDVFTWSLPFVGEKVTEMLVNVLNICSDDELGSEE
calcineurin (CN), sequence (P63098 16-170 partner): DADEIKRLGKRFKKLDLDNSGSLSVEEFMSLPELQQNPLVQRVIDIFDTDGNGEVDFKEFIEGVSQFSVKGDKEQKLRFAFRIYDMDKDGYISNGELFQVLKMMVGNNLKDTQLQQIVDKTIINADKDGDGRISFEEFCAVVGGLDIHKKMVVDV

As to AIAIIIT, the Ki on calcineurin (CN) [1] was 3.7 µM.

Turning to PSIQIT, the dissociation constant Kd on CN is ~25 µM.

As to “wildtype AKAP79: full-length RNAi-resistant human AKAP79 (YFP- or CFP-tagged) expressed in rat hippocampal neurons”, the “mobile fraction of AKAP79-YFP (maximal percent recovery)” value in assay [2] is given as 61.8 ± 0.6%. The “rescue of NFAT nuclear translocation” value in assay [3] is “rescued NFAT nuclear translocation”.

For the substance PVIAVN, the Kd at CN is 250 µM.

With PPAIIIT, the “fold stronger binding to CN than wildtype AKAP79” value at calcineurin (CN) [1] (GST fusion proteins displacing labeled PVIVIT) is ~ 4 fold. Moreover, the half-time of dissociation at calcineurin (CN) [4] (corresponding to mean dissociation rate) is given as ~ 163 ms. For the same substance, at calcineurin (CN) [4] (preformed complex mixed with excess unlabelled PVIVIT, mean of n = 4), the mean dissociation rate was 4.24 s⁻¹. In addition, in assay [3], the “rescue of NFAT nuclear translocation” value is given as “completely unable to rescue signaling”.

PRIEIT: at CN, the Kd is ~25 µM.

In the case of PSIRIT, the equilibrium dissociation constant (Kd) at CN was ~25 µM.

For the substance PPAIIIA, the “rescue of NFAT nuclear translocation” value in assay [3] is “as efficiently as wildtype AKAP79”.

As for PAAIIIT, the inhibitory constant (Ki) at calcineurin (CN) [1] is 47 µM.

Regarding PIAIIIA, the “rescue of NFAT nuclear translocation” value in assay [3] is “somewhat less efficiently”.

Regarding PQIIIS, the Kd on CN is 5 µM.

For the substance PRIEIA, the “shift in Kd caused by PRIEIT>PRIEIA substitution in NFAT1” value in the assay on CN is reported as 10 fold.
